Measurements published in ChEMBL document CHEMBL4020794, “Inhibition of phosphatidylinositol-3-kinase by the furanosesquiterpenoid hibiscone C” (Bioorg Med Chem Lett, 2017).
Activity calls are given as the source filed them. The rule behind the calls is not given here.

What was measured:
T-cell [1] = assay: Antiproliferative activity against C57BL/6 mouse T cells at […] after 18 hrs by trypan blue assay; assay type: functional, cell-based
Outline: (§1)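 Activated T cells in growth (not IL-2 starved) culture, duplicate samples, given DMSO vehicle or compound at the indicated doses. Followed over 24 h. At set time points, cells counted for proliferation and viability scored by trypan blue exclusion.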

Mus musculus [2] = species on record: Mus musculus; assay: Inhibition of PI3K in C57BL/6 mouse IL2 starved T cells assessed as decrease in IL-2 restimulated Akt phosphorylation at 100 uM preincubated for 30 mins followed by recombinant human IL-2 addition measured after 1 to 3 hrs by Western blot analysis
Outline: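 Activated T cells deprived of IL-2 overnight, pretreated 30 min with 100 µM compound or DMSO vehicle, then stimulated with 1000 U/mL recombinant human IL-2 for the indicated times. Phospho-Akt detected by Western blot, actin as loading control. Three independent experiments.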

Mus musculus [3] = species on record: Mus musculus; assay: Inhibition of PI3K in C57BL/6 mouse T cells assessed as decrease in Akt phosphorylation at <10 uM after 1 hr by Western blot analysis; assay type: cell-based
Mus musculus [4] = species on record: Mus musculus; assay: Competitive inhibition of PI3K in C57BL/6 mouse T cells assessed as decrease in Akt phosphorylation at 100 uM after 1 to 3 hrs by Western blot analysis; assay type: cell-based
Outline: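 Growing activated T cells, not starved of IL-2, exposed to 100 µM compound or DMSO vehicle for the indicated times. Phospho-Akt detected by Western blot, actin as loading control. Three independent experiments.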

T-cell [5] = assay: Cytotoxicity against C57BL/6 mouse T cells assessed as reduction in cell viability at 100 uM after 24 hrs by trypan blue assay; assay type: functional, cell-based; outline: as §1

inhibition (Mus musculus [2]): Active
Structure (SMILES): CC(C)[C@@H]1CC(=O)c2coc3c2[C@H]1C[C@@H](C)C3=O
Activity (T-cell [1]): Active | inhibition (Mus musculus [3]): inactive | inhibition (Mus musculus [4]): Active | Activity (T-cell [5]): Active
